Activity calls are given as the source filed them. No cut-off for these calls is given here.

For test [1], the system named is HepG2. As to the kind of experiment: Cytotoxicity against human HepG2 cells measured after 24 hrs by MTT assay. In kind it is functional, cell-based. Particulars: HepG2, 24 h. The method in brief: (§1)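 MTT viability assay on HepG-2 and MCF-7 cells with serial dilutions of compound for 24 hr. Viability is expressed as percent of untreated cells (taken as 100%). IC50 is the concentration inhibiting growth by 50%, mean ± SD of three independent experiments.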

For test [2], the system named is MCF7. The test can be described thus: Cytotoxicity against human MCF7 cells measured after 24 hrs by MTT assay. The test is classed as functional, cell-based. To be noted: MCF7, 24 h. The method, boiled down:
as §1

Test [3] relates to HepG2. As to the kind of experiment: Induction of apoptosis in human HepG2 cells assessed as viable cells by Annexin V-FITC/propidium iodide staining based flow cytometric analysis (reference value: 94.4 %). In kind it is functional.
In test [4] the test system is HepG2. The test can be described thus: Induction of apoptosis in human HepG2 cells assessed as necrotic cells by Annexin V-FITC/propidium iodide staining based flow cytometric analysis (reference value: 0.007 %). The test is classed as functional.
For test [5], the system named is HepG2. The test can be described thus: Induction of apoptosis in human HepG2 cells assessed as late apoptotic cells by Annexin V-FITC/propidium iodide staining based flow cytometric analysis (reference value: 0.507 %). The test is classed as functional.
Test [6] has as its system HepG2. As to the kind of experiment: Induction of apoptosis in human HepG2 cells assessed as early apoptotic cells by Annexin V-FITC/propidium iodide staining based flow cytometric analysis (reference value: 5.06 %). The test is classed as functional.
In test [7] the target is Epidermal growth factor receptor (Homo sapiens, UniProt P00533). As to the kind of experiment: Inhibition of EGFR (unknown origin).
Sequence of Epidermal growth factor receptor (P00533 whole entry): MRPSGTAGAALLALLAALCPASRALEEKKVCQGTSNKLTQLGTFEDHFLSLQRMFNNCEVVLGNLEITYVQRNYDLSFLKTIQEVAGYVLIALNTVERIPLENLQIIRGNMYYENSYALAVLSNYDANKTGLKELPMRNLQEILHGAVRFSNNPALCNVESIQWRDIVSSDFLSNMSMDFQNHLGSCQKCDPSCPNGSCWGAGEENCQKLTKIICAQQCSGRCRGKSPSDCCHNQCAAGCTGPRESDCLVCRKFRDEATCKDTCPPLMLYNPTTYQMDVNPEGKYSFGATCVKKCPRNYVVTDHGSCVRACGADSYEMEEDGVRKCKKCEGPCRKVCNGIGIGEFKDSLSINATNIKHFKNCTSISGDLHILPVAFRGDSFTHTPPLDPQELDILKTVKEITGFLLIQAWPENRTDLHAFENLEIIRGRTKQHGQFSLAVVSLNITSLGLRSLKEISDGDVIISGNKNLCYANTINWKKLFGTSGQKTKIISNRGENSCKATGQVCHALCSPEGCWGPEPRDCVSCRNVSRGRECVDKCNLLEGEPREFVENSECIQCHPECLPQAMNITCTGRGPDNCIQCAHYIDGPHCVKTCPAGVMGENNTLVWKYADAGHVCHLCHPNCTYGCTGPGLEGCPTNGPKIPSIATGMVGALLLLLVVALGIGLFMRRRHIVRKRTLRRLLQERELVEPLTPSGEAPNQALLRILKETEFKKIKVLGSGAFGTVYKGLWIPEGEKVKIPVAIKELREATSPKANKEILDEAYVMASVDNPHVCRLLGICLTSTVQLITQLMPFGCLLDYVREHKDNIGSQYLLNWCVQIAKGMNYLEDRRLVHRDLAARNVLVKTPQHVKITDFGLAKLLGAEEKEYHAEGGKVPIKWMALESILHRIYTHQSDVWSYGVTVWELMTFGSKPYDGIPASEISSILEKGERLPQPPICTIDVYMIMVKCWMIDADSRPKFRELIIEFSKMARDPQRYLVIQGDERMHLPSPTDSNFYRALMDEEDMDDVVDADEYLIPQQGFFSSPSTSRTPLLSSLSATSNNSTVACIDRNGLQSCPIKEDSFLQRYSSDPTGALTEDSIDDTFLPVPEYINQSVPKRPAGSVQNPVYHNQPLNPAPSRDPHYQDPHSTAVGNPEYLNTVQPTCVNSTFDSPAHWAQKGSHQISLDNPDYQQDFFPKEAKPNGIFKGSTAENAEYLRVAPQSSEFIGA
A short description of test [8]: Downregulation of Survivin mRNA expression in human HepG2 cells by real time RT-PCR analysis relative to control. In kind it is functional. The method, boiled down: (§2)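 HepG-2 cells were treated with compound. Survivin, XIAP and p21 mRNA were quantified by real-time RT-PCR, with each triplicate's Ct normalized to GAPDH. Expression is relative to control.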
Test [9] is described as follows: Downregulation of XIAP mRNA expression in human HepG2 cells by real time RT-PCR analysis relative to control. The test is classed as functional. The method in brief:
as §2

Test [10] can be described thus: Upregulation of p21 mRNA expression in human HepG2 cells by real time RT-PCR analysis relative to control. The test is classed as functional. The method in brief: as §2
For test [11], the system named is HepG2. The test can be described thus: Induction of apoptosis in human HepG2 cells assessed as increase in caspase-3 level by ELISA relative to control. The test is classed as functional. The method in brief:
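HepG-2 cells were treated with compound, with DMSO-treated cells as control. Caspase-3 secreted into the culture medium was measured by ELISA, given as mean ± SD, n = 3.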

The test system of test [12] is HepG2. The test can be described thus: Cell cycle arrest in human HepG2 cells assessed as accumulation of cells at G2/M phase measured by flow cytometry ( Rvb = 21.7%). In kind it is functional.
For test [13], the system named is HepG2. As to the kind of experiment: Cell cycle arrest in human HepG2 cells assessed as accumulation of cells at S phase measured by flow cytometry (reference value: 6.08%). The test is classed as functional.
In test [14] the test system is HepG2. As to the kind of experiment: Cell cycle arrest in human HepG2 cells assessed as accumulation of cells at G0/G1 phase measured by flow cytometry (reference value: 71.6%). The test is classed as functional.
Test [15] relates to HepG2. The test can be described thus: Radiosensitizing activity against human HepG2 cells assessed as reduction in cell viability pretreated with compound followed by exposure to 8 Gy gamma irradiation and measured by MTT assay. In kind it is functional, cell-based. Particulars: HepG2, light or radiation study. The method in brief: (§3)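 HepG-2 and MCF-7 cells containing compound received a single dose of 8 Gy gamma radiation. Cytotoxicity was then measured, with IC50 as the mean ± SD of three independent experiments.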

Test [16] deals with MCF7. As to the kind of experiment: Radiosensitizing activity against human MCF7 cells assessed as reduction in cell viability pretreated with compound followed by exposure to 8 Gy gamma irradiation and measured by MTT assay. In kind it is functional, cell-based. Particulars: MCF7, light or radiation study. The method in brief: as §3
Test [17] deals with HepG2. As to the kind of experiment: Radiosensitizing activity against human HepG2 cells assessed as downregulation of Survivin mRNA expression pretreated with compound followed by exposure to 8 Gy gamma irradiation by real time RT-PCR analysis. In kind it is functional, cell-based.
For test [18], the system named is HepG2. As to the kind of experiment: Radiosensitizing activity against human HepG2 cells assessed as downregulation of XIAP mRNA expression pretreated with compound followed by exposure to 8 Gy gamma irradiation by real time RT-PCR analysis. In kind it is functional, cell-based.

Take `CC(=O)Nc1ccc(S(=O)(=O)NNC(=O)CSc2nc3ccccc3c(=O)n2Cc2ccc3c(c2)OCO3)cc1`: the IC50 in the test with HepG2 [1] was 33.9 µM; in the test with MCF7 [2], 11.4 µM.

`O=C(CSc1nc2ccccc2c(=O)n1Cc1ccc2c(c1)OCO2)Nc1ccc(I)cc1`: the Activity in the test with HepG2 [3] came out at 92.5%; in the test with HepG2 [4], 0.024%; in the test on HepG2 [5], 0.308%; in the test on HepG2 [6], 7.12%; in test [10] it was 200%; with HepG2 [11], 50%. The Activity was 87.8% with HepG2 [12], 2.73% with HepG2 [13] and 0.042% in the test with HepG2 [14]. Also, the IC50 with HepG2 [1] was 13.2 µM; with MCF7 [2], 6.84 µM; in [7], 0.754 µM; in the test on HepG2 [15], 4.32 µM; in the test on MCF7 [16], 4.69 µM. For the same molecule, the “inhibition (INH)” value in [8] and in [9] was 50% throughout. Further, the outcome in the test with HepG2 [17] and in the test on HepG2 [18] was Active.

As to `O=C(CSc1nc2ccccc2c(=O)n1Cc1ccc2c(c1)OCO2)Nc1ccc(F)cc1`, the IC50 in the test with HepG2 [1] came out at 7.18 µM; in the test on MCF7 [2], 14.5 µM.

For `O=C(CSc1nc2ccccc2c(=O)n1Cc1ccc2c(c1)OCO2)Nc1ccccc1F`, the Activity is 84.5% with HepG2 [3]; 0.02% in the test with HepG2 [4]; 0.762% in the test on HepG2 [5]; 12.6% in the test on HepG2 [6]; 400% in test [10]; 100% in the test on HepG2 [11]. Further, the Activity came out at 92.9% in the test on HepG2 [12], 0.071% in the test with HepG2 [13] and 0% with HepG2 [14]. In addition, the IC50 worked out at 2.46 µM in the test on HepG2 [1]; 5.86 µM in the test on MCF7 [2]; 0.207 µM in test [7]; 1.56 µM in the test with HepG2 [15]; 3.06 µM in the test on MCF7 [16]. Also, the “inhibition (INH)” value in test [8] and in test [9] was 50% in each case. Moreover, the outcome with HepG2 [17] and in the test on HepG2 [18] was Active.

As for `Cc1ccc(S(=O)(=O)NNC(=O)CSc2nc3ccccc3c(=O)n2Cc2ccc3c(c2)OCO3)cc1`, the figures for the IC50 in the test on HepG2 [1] and in the test on MCF7 [2] were 28.2 µM and 49.8 µM, respectively.

Consider `O=C(CSc1nc2ccccc2c(=O)n1Cc1ccc2c(c1)OCO2)NNS(=O)(=O)c1ccccc1`, for which the IC50 in the test with HepG2 [1] came out at 22.2 µM; with MCF7 [2] it was 88.9 µM.

As for `COc1cccc2c1C(=O)c1c(O)c3c(c(O)c1C2=O)C[C@@](O)(C(=O)CO)C[C@@H]3O[C@H]1C[C@H](N)[C@H](O)[C@H](C)O1` [DOXORUBICIN], half-maximal inhibition in the test on HepG2 [1] (IC50) required 8.9 µM.

As for `O=C(CSc1nc2ccccc2c(=O)n1Cc1ccc2c(c1)OCO2)Nc1ccccc1Cl`, the IC50 in the test with HepG2 [1] is 17.9 µM; in the test on MCF7 [2], 10.3 µM.

Turning to `O=c1c2ccccc2[nH]c(=S)n1Cc1ccc2c(c1)OCO2`, the IC50 in the test on HepG2 [1] is 27.3 µM; with MCF7 [2], 26.6 µM.

In the case of `O=C(CSc1nc2ccccc2c(=O)n1Cc1ccc2c(c1)OCO2)NNC(=S)Nc1ccc(S(=O)(=O)Nc2ccccn2)cc1`, the IC50 came to 36.9 µM in the test with HepG2 [1] and 3.87 µM with MCF7 [2].

In the case of `O=C(CSc1nc2ccccc2c(=O)n1Cc1ccc2c(c1)OCO2)Nc1ccc(Br)cc1Br`, the Activity in the test on HepG2 [3] was 86.6%; with HepG2 [4] it was 0.02%; with HepG2 [5], 0.16%; with HepG2 [6], 15.4%; in test [10], 400%; in the test on HepG2 [11], 50%. Besides, the results for the Activity in the test with HepG2 [12], in the test on HepG2 [13] and in the test with HepG2 [14] were 85.8%, 2.32% and 0.06%, respectively. Also, the IC50 was 4.01 µM with HepG2 [1]; 14.9 µM in the test on MCF7 [2]; 1.03 µM in test [7]; 1.76 µM with HepG2 [15]; 4.91 µM in the test on MCF7 [16]. The “inhibition (INH)” value in test [8] and in test [9] was 50% each time. Also, the result in the test on HepG2 [17] and in the test on HepG2 [18] was Active.

`CCC(=O)Nc1ccc(S(=O)(=O)Nc2ccc(/C(C)=N/NC(=O)CSc3nc4ccccc4c(=O)n3Cc3ccc4c(c3)OCO4)cc2)cc1`: the IC50 in the test on HepG2 [1] was 4.21 µM; in the test on MCF7 [2], 15.1 µM.

In the case of `C#Cc1cccc(Nc2ncnc3cc(OCCOC)c(OCCOC)cc23)c1` [ERLOTINIB], inhibition in the test on MCF7 [2] was half-maximal at 12.4 µM (IC50).

Consider `O=C(CSc1nc2ccccc2c(=O)n1Cc1ccc2c(c1)OCO2)NNC(=S)Nc1ccc(S(=O)(=O)Nc2ccc(Cl)nn2)cc1`, for which the IC50 turned out to be 9.34 µM in the test with HepG2 [1] and 46 µM in the test on MCF7 [2].

As for `NNC(=O)CSc1nc2ccccc2c(=O)n1Cc1ccc2c(c1)OCO2`, the IC50 was 8.15 µM with HepG2 [1] and 20.7 µM with MCF7 [2].

As to `O=C(CSc1nc2ccccc2c(=O)n1Cc1ccc2c(c1)OCO2)Nc1cccc(F)c1`, the figures for the IC50 in the test on HepG2 [1] and in the test on MCF7 [2] were 8.51 µM and 7.6 µM, respectively.

Consider `O=C(CSc1nc2ccccc2c(=O)n1Cc1ccc2c(c1)OCO2)Nc1cc(Cl)c(Cl)cc1Cl`, for which the IC50 with HepG2 [1] was 12.1 µM; with MCF7 [2], 26.1 µM.

Take `CCS(=O)(=O)Nc1ccc(/C(C)=N/NC(=O)CSc2nc3ccccc3c(=O)n2Cc2ccc3c(c2)OCO3)cc1`: the values for the IC50 with HepG2 [1] and in the test with MCF7 [2] were 9.08 µM and 13.9 µM, respectively.

With `O=C(CSc1nc2ccccc2c(=O)n1Cc1ccc2c(c1)OCO2)Nc1ccc(Br)cc1`, the IC50 with HepG2 [1] was determined as 11.1 µM; in the test with MCF7 [2], 20.4 µM.

Regarding `CCS(=O)(=O)NNC(=O)CSc1nc2ccccc2c(=O)n1Cc1ccc2c(c1)OCO2`, the Activity in the test on HepG2 [3] amounted to 86.1%; in the test with HepG2 [4], 0.012%; in the test on HepG2 [5] it was 0.4%; in the test on HepG2 [6], 13.5%; in test [10] it was 500%; with HepG2 [11] it was 50%. In addition, the Activity is on record as 94.2% with HepG2 [12], 2.45% in the test on HepG2 [13] and 0.039% with HepG2 [14]. The IC50 stood at 8.76 µM in the test with HepG2 [1]; 15.3 µM in the test with MCF7 [2]; 0.147 µM in test [7]; 2.25 µM in the test on HepG2 [15]; 5.93 µM with MCF7 [16]. Also, the “inhibition (INH)” value in test [8] and in test [9] was 50% each time. The outcome with HepG2 [17] and in the test on HepG2 [18] was Active.

(Values after ChEMBL document CHEMBL4808227, “Induction of apoptosis, cytotoxicity and radiosensitization by novel 3,4-dihydroquinazolinone derivatives” (Bioorg Med Chem Lett, 2021).)
